Tn6 DDE FP: disrupts Tn6 cyclic peptide binding to fibrin D-Dimer-E complex; inhibition, % at 8.3 µM; P02675; Fibrin DD(E) TRITC-Tn6 fluorescence polarization displacement; 0.21% of 370,000 active;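 active = inhibition above a per-campaign cutoff: mean of compounds within control limits plus 3 SD, cut at about 15% in these data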;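 note: 0% = median of all compound wells on the plate and 100% = blocking peptide control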
Neddylation inh: blocks human cullin neddylation; P61081+Q13564; AID 651699; inhibition, % at 25 µM; TR-FRET cullin neddylation, biochemical; 0.58% of 360,000 active; in the data active = inhibition above about 36%
PKA-R2B act: PKA-R2B complex activation; AID 504700; P22694+P31323; activation, % at 11.4 µM; PKA-R2B holoenzyme dissociation, Cy5-IP20 fluorescence polarization; R2B truncated from residue 108, S112A mutant; 0% DMSO only, 100% 113 µM cGMP; 0.079% of 340,000 active;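 active = activation above a cutoff set at the mean over all compounds plus 3 SD, cut at about 18% in these data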;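 note: higher means more holoenzyme dissociation and a rise in polarization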
Target sequence (P31323 whole entry, looked up, other chains not shown, the tested form may be a part): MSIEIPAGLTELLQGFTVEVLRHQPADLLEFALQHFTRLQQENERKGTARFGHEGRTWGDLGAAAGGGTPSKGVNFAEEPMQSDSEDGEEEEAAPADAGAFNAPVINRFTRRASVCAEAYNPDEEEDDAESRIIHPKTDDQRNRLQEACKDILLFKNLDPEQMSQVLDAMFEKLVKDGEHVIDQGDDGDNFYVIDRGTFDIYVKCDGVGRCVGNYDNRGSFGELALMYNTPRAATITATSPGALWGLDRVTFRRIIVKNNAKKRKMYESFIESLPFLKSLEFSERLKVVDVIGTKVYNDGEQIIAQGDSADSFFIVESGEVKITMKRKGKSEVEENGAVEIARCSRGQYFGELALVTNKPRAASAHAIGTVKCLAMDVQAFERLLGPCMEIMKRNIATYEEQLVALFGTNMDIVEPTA
DDE Tn7 FP inh: inhibitors of Tn7 peptide binding to human fibrin DD(E) | AID 720508 | 0.13% of 370,000 active | P02675 | FP displacement of FITC-Tn7 peptide from fibrin DD(E); 0% = median of compound wells per plate | inhibition, % at 8.3 µM;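 active = inhibition above the mean of compounds falling within the control limits plus 3 SD of them, cut at about 14% in these data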;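 note: 0% = plate median of compound wells and 100% = 10 µM Aha-Tn7 peptide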
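system = human fibrin DD(E) protein | quantity = DD(E) 2 µM final | medium = Tris/NaCl/CaCl2 buffer, pH 7.8 | also added = labelled Tn7 tracer, 0.1 µM | compound dosing = single point at 8.3 µM | timing = compound with protein 10 min, then 3 h after probe, room temperature | signal = FP measurement | benchmarks = Aha-Tn7 high control | repeats = one replicate per compound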
PKA-R1A act: activates the PKA-R1A holoenzyme complex; AID 504707; activation, % at 11.4 µM; PKA-R1A dissociation, Cy5-IP20 fluorescence polarization; scaled: DMSO 0%, 113 µM cGMP 100%; P00514+P68181; 0.083% of 340,000 active;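 active = percent activation above the mean of all tested compounds plus 3 SD, cut at about 19% in these data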;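 note: higher means more PKAc released from R1A so a rise in polarization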
DDE Tn6 FP ctr: DD(E)-Tn6 binding inhibition, counter-screen; inhibition, % at 8.3 µM; Fibrin DD(E), TRITC-Tn6 fluorescence polarization displacement; 0% = median of compound wells, not DMSO; AID 720621; shares compounds with Tn6 DDE FP; 2% of 680 active;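 active = inhibition above the mean of test compounds lying between the control limits plus 3 SD of those, cut at about 14% in these data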;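 note: 0% = median of compound wells and 100% = wells with Aha-Tn7 blocking peptide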
Tn6 DDE conf: confirmation of inhibitors of Tn6 binding to human fibrin DD(E) | shares compounds with Tn6 DDE FP | FP displacement of TRITC-Tn6 peptide from DD(E); 0% = per-plate median of test wells | inhibition, % at 8.3 µM | 10% of 680 active | AID 720631;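 active = inhibition above the mean of compounds lying within the control limits plus 3 SD, cut at about 16% in these data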;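 note: 100% = high control wells holding a competing inhibitor peptide at 10 µM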
Numbers without * were called inactive; . = no result shown. Most compounds without a hit are left out; they make up all but 1% or so of the library.

SMILES	Tn6 DDE FP	Neddylation inh	PKA-R2B act	DDE Tn7 FP inh	PKA-R1A act	DDE Tn6 FP ctr	Tn6 DDE conf
Nn1c(SCC(=O)N2CCOCC2)nnc1-c1cc(-c2ccc(Cl)cc2)n[nH]1	2	.	.	-4	.	.	.
COC(=O)c1sc(-c2ccc(Cl)cc2)cc1NC(=O)c1ccccc1C(=O)O	6	-11	-11	-7	-1	.	.
Cn1c(=O)n(C)c2cc(N3CCCC3)c(NC(=O)c3cccc(F)c3)cc21	15*	27	7	6	0	6	1
CC(C)c1ccc(/C=C/C2=NNC(=O)CC2)cc1	-7	-12	7	-4	-5	.	.
CCn1c(C)c(C2=CCN(S(=O)(=O)c3ccc(C)cc3)CC2)c2ccccc21	25*	14	-5	3	-4	4	8
COc1ccc(NC(=O)CC(C)(C)C)c([N+](=O)[O-])c1	16*	-23	-6	5	-7	5	2
COc1ccc(-c2cc3ccccc3n2CC(O)CN2CCC(C)CC2)cc1 (stereo unspecified)	-12	-24	6	4	-4	.	.
CC[C@H](C)/C=C(C)/C=C/C(=O)Cc1cc(O)c(C)c(O)c1C=O	16*	33	2	10	-14	0	5
COc1cccc(CNC(=S)OC2CCC23CCC(c2ccccc2)CC3)c1 (stereo unspecified)	3	.	.	13	.	.	.
CCCCc1cc(=O)oc2c(CN(C)C)c(O)ccc12	16*	.	1	2	-3	-2	-1
COc1ccccc1C(=O)N1CCC(Oc2cccnc2)CC1	0	.	.	6	.	.	.
Cc1cc2ccccc2n1CCNC(=O)C1CCCCC1	39*	-120	0	-8	-8	0	-3
c1ccc(-c2nc(-n3ccnc3)nc(-n3ccnc3)n2)cc1	15*	-12	-6	7	-1	2	-3
O=C(CSc1ccc(Br)c2cccc(Cl)c12)Nc1ccc(S(=O)(=O)Nc2nccs2)cc1	27*	-26	-4	-1	-10	5	0
CC1(C)CC(=O)N(CC(=O)N2CCN(c3cccc(Cl)c3Cl)CC2)c2ccccc2S1(=O)=O	5	.	.	5	.	.	.
C[C@@H]1CN(C(=O)OC(C)(C)C)CCN1c1ccc(N2CCN(Cc3ccccc3)[C@@H](C)C2)c(C#N)c1	-5	.	.	-12	.	.	.
COc1cc(C=NNC(=O)c2ccccc2NS(=O)(=O)c2cccs2)cc(OC)c1O	-1	19	1	-5	-10	.	.
COc1ccc(NC(=O)C(C2CC2)n2c(=O)c(-c3ccccc3)nc3ccccc32)cc1 (stereo unspecified)	3	-2	.	-5	.	.	.
Cc1ccc(C2CC(=O)Oc3cc(O)ccc32)cc1 (stereo unspecified)	34*	-5	-4	7	6	-4	8
CC(=O)Nc1nc2cc3c(cc2s1)OCO3	16*	-5	3	5	3	4	4
Cc1cccc(NC(=O)C2CCCN2S(=O)(=O)c2cccnc2)c1C (stereo unspecified)	-6	.	.	3	.	.	.
Cc1cc2cc(CNC(=O)COc3ccccc3)ccc2n1C	46*	-84	-2	3	-3	4	9
O=C(NCc1ccc(Cl)cc1)C1CCC(CNc2c(N3CCCCC3)c(=O)c2=O)CC1 (stereo unspecified)	16*	-18	-3	-8	-3	8	4
COC(=O)c1cccc(NC(=S)N2CCN(c3ccccc3F)CC2)c1	18*	10	-3	4	7	2	-8
Nc1ncnc(N)c1NC(=O)c1ccccc1	7	.	.	3	.	.	.
SMILES	Tn6 DDE FP	Neddylation inh	PKA-R2B act	DDE Tn7 FP inh	PKA-R1A act	DDE Tn6 FP ctr	Tn6 DDE conf
C=CCN1C[C@H](COC(=O)c2cccc(C)c2)Oc2cccc(F)c2S1(=O)=O	-2	.	.	-3	.	.	.
CCOc1ccc(NC(=O)C(CC)NC(=O)c2ccccc2CO)cc1 (stereo unspecified)	20*	-1	4	1	6	-3	-6
O=c1oc(-c2ccccc2)cc(Cl)c1Cl	-12	12	-6	-42	-13	.	.
CC(=O)NCc1ccc(S(=O)(=O)NC(C(=O)O)C(C)C)cc1 (stereo unspecified)	16*	2	-2	8	10	-6	-10
Cc1cc(NS(=O)(=O)c2ccc(NC(=O)CSc3nnc(-c4ccncc4)n3-c3ccccc3)cc2)nc(C)n1	1	.	.	3	.	.	.
COc1ccc(-n2c(SCC(=O)NC3CCCCCC3)nnc2-c2ccncc2)cc1	4	.	.	2	.	.	.
CC1=CC(=O)C=CC1=Nc1ccc(N(C)C)cc1	22*	2	.	-7	.	2	-2
COc1cccc(C2NC(=O)c3ccccc3O2)c1OC (stereo unspecified)	-2	18	9	6	2	.	.
Cc1cc(/C=c2/sc3nc4ccccc4n3c2=O)c(C)n1-c1ccccn1	4	21	-4	-2	4	.	.
CCN(CC)CCCNC(=O)CSc1nnc(-c2ccncc2)n1-c1ccc(OC)cc1	-5	.	.	3	.	.	.
CCC(C)NC(=O)c1c(N)n(/N=C/c2cccnc2)c2nc3ccccc3nc12 (stereo unspecified)	-11	.	7	-6	-3	.	.
Nc1ccc(O)c2c1C(=O)c1ccccc1C2=O	130*	-76	-7	2	-10	8	102*
Oc1ccc(N2CCN(C(=S)NCCc3ccccc3)CC2)cc1	16*	-5	-1	-6	-11	8	12
O=S(=O)(O)c1cc(Cl)cc(N=Nc2ccc(O)cc2O)c1O	23*	-54	3	10	2	2	30*
Cc1cccc(C(=O)OCC(=O)N2CCCCCC2)c1C	2	0	-8	-2	-12	.	.
C[C@@H]1CN([C@@H](C)CO)C(=O)Cc2cc(NC(=O)Nc3ccc(C(F)(F)F)cc3)ccc2O[C@@H]1CN(C)S(=O)(=O)c1ccc(Cl)cc1	32*	-6	-13	0	3	0	12
COc1ccc(C(=O)Nc2cc(Cl)c(Br)cc2C(=O)O)cc1	-9	.	.	-1	.	.	.
CN(C(=O)C12CC3CC(CC(C3)C1)C2)C1(C)CCS(=O)(=O)C1 (stereo unspecified)	15*	4	-6	-3	2	3	0
O=C(OCc1ccccc1)[C@H](Cc1ccccc1)NC(=O)[C@@H]1CC=C[C@@H]2CCN(Cc3ccccc3)C(=O)[C@@H]21	7	.	.	-4	.	.	.
O=c1[nH]nc(SCc2ccccc2Cl)n1-c1ccc2c(c1)OCCO2	16*	-4	.	3	.	-6	-7
Nc1[nH]c(C(=O)c2ccccc2)c(-c2ccccn2)c1C(=O)c1c[nH]c2ccc(Br)cc12	-5	.	.	-1	.	.	.

Compound activity: PubChem, several laboratories
